From ChEMBL document CHEMBL3627655, “Design, synthesis and biological activity of phenoxyacetic acid derivatives as novel free fatty acid receptor 1 agonists” (Bioorg Med Chem, 2015)
Activity calls are given as the source filed them. No cut-off for these calls is given here.

Tests used:
[1] = molecular target: T1, Free fatty acid receptor 1 (Homo sapiens, UniProt O14842); assay: Agonist activity at human FFA1 receptor expressed in CHO cells assessed as increase in intracellular calcium flux at 100 nM by FLIPR assay relative to control; assay type: functional, cell-based
T1 sequence (O14842 whole entry): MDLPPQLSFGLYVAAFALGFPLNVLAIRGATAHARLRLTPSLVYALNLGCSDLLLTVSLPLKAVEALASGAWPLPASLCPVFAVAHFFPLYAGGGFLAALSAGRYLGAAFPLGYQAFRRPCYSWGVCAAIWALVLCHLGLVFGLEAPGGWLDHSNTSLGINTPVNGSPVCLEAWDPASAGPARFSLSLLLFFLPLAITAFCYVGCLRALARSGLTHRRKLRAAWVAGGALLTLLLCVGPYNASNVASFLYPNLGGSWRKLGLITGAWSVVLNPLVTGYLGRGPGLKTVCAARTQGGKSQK
Summary of the method: (§1)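 CHO cells stably expressing human FFA1 (NM_005303), seeded at 15 K cells/well and grown 16 h at 37 °C, 5% CO2. Calcium flux read by FLIPR Tetra. Response = (A−B)/(C−B)×100, with B vehicle and C 10 μM γ-linolenic acid. Mean of three independent experiments.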

[2] = molecular target: T1, Free fatty acid receptor 1; assay: Agonist activity at human FFA1 receptor expressed in CHO cells assessed as increase in intracellular calcium flux by FLIPR assay; assay type: functional, cell-based; summary of the method: as §1
[3] = 1-octanol-phosphate buffer partition coefficient, log D of the compound at 100 uM at pH 7.4 after 24 hrs by shake-flask method; assay type: physicochemical
Summary of the method: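 Test compound at 100 μM final (from 10 mM DMSO stock) in 0.01 M phosphate buffer pH 7.4 and 1-octanol, shaken 700 rpm for 24 h, phases left 1 h to separate. Each phase analysed by HPLC in duplicate at 254 nm. LogD is the octanol/buffer peak-area ratio, corrected with two calibration points per compound per solvent. Three independent experiments.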

Mus musculus [4] = assay: Toxicity in overnight fasted ICR mouse assessed as hypoglycemia at 15 mg/kg, po measured at 30 to 180 mins; assay type: organism-based; conditions: in vivo
Summary of the method: (§2)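 Male ICR mice, 10 weeks old, fasted overnight, in 3 groups (n = 6). Single oral dose in 0.5% CMC. Tail-vein blood glucose measured by strips at 0, 30, 60, 90, 120 and 180 min. Mean ± SEM, Student's t test.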

Mus musculus [5] = assay: Antidiabetic activity in po dosed overnight fasted ICR mouse assessed as decrease in blood glucose level administered glucose 30 mins post compound treatment measured at 15 to 120 mins by OGTT; assay type: functional, organism-based
Summary of the method: (§3)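 Male ICR mice, 10 weeks old, fasted 12 h and randomized (n = 6). Compound given orally at 10, 20 or 40 mg/kg in 0.5% CMC, with 30% glucose (3 g/kg) orally 30 min later. Tail blood glucose measured by test strips at −30, 0, 15, 30, 45, 60 and 120 min. Student's t test vs vehicle.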

Mus musculus [6] = assay: Antidiabetic activity in overnight fasted STZ-induced type 2 diabetic C57BL/6 mouse model assessed as decrease in blood glucose level at 20 mg/kg, po administered glucose 30 mins post compound treatment measured at 15 to 120 mins by OGTT; assay type: functional, organism-based
Summary of the method: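 Male C57BL/6 mice on 45% fat diet for 4 weeks, then STZ 80 mg/kg ip, then high-fat diet 4 more weeks. Mice with fasting glucose ≥11.1 mmol/L were used, fasted 12 h (n = 6). Oral dose in 0.5% CMC, with 20% glucose (2 g/kg) orally 30 min later. Strip glucose read at −30, 0, 15, 30, 45, 60 and 120 min.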

Mus musculus [7] = assay: Toxicity in overnight fasted ICR mouse assessed as hypoglycemia at 40 mg/kg, po measured at 30 to 180 mins; assay type: organism-based; conditions: in vivo; summary of the method: as §2
Mus musculus [8] = assay: Antidiabetic activity in overnight fasted ICR mouse assessed as decrease in blood glucose level at 20 mg/kg, po administered glucose 30 mins post compound treatment measured at 15 to 120 mins by OGTT; assay type: functional, organism-based; summary of the method: as §3

SMILES	Activity [1]	EC50 [2]	logD at 24 h, 100 µM [3]	other results
Cc1cc(OC(C)C)cc(C)c1-c1cccc(COc2ccc(OCC(=O)O)c(F)c2)c1	36.9%	–	–	–
Cc1cc(OCCCO)cc(C)c1-c1cccc(COc2ccc(OCC(=O)O)c(F)c2)c1	44.4%	110 nM	2.73	–
Cc1cc(OCCCS(C)(=O)=O)cc(C)c1-c1cccc(COc2ccc(N(CC(=O)O)C(=O)c3ccoc3)cc2)c1	28.9%	–	–	–
Cc1cc(OCC(=O)N(C)C)cc(C)c1-c1cccc(COc2ccc(OCC(=O)O)c(F)c2)c1	13.5%	–	–	–
Cc1cc(OCCCS(C)(=O)=O)cc(C)c1-c1cccc(COc2ccc(OCC(=O)O)c(F)c2)c1	–	–	1.81	–
COc1ccc(Cl)cc1C(=O)NCCc1ccc(S(=O)(=O)NC(=O)NC2CCCCC2)cc1 [GLYBURIDE]	–	–	–	Activity (Mus musculus [4]): Toxic
CC(=O)N(CC(=O)O)c1ccc(OCc2cccc(-c3c(C)cc(OCCCS(C)(=O)=O)cc3C)c2)cc1C	18.4%	–	–	–
CCCOc1cc(C)c(-c2cccc(COc3ccc(OCC(=O)O)c(F)c3)c2)c(C)c1	47.9%	106 nM	3.64	–
Cc1cc(OCC(=O)N2CCOCC2)cc(C)c1-c1cccc(COc2ccc(OCC(=O)O)c(F)c2)c1	18.4%	–	–	–
Cc1cc(OCCCS(C)(=O)=O)cc(C)c1-c1cccc(COc2ccc(N(CC(=O)O)C(=O)c3ccccc3)cc2)c1	23.5%	–	–	–
COCCCOc1cc(C)c(-c2cccc(COc3ccc(OCC(=O)O)c(F)c3)c2)c(C)c1	38%	–	–	–
Cc1cc(OCCCS(C)(=O)=O)ccc1-c1cccc(COc2ccc(OCC(=O)O)c(F)c2)c1	61.3%	43.6 nM	1.63	Activity (Mus musculus [5]): Dose-dependent effect; Activity (Mus musculus [6]): Active; Activity (Mus musculus [7]): Non-toxic
CCCCOc1cc(C)c(-c2cccc(COc3ccc(OCC(=O)O)c(F)c3)c2)c(C)c1	41.6%	–	–	–
Cc1cc(OCCOCc2ccccc2)cc(C)c1-c1cccc(COc2ccc(OCC(=O)O)c(F)c2)c1	23.6%	–	–	–
Cc1cc(OCc2cccc(-c3c(C)cc(OCCCS(C)(=O)=O)cc3C)c2)ccc1N(CC(=O)O)C(=O)c1ccccc1	2.57%	–	–	–
Cc1cc(OCc2ccccc2)cc(C)c1-c1cccc(COc2ccc(OCC(=O)O)c(F)c2)c1	26.4%	–	–	–
CCOc1cc(C)c(-c2cccc(COc3ccc(OCC(=O)O)c(F)c3)c2)c(C)c1	53.1%	65.9 nM	3.48	–
Cc1cc(OCC(C)C)cc(C)c1-c1cccc(COc2ccc(OCC(=O)O)c(F)c2)c1	35.2%	–	–	–
CC(=O)N(CC(=O)O)c1ccc(OCc2cccc(-c3c(C)cc(OCCCS(C)(=O)=O)cc3C)c2)cc1	36.3%	–	–	–
Cc1cc(O)cc(C)c1-c1cccc(COc2ccc(OCC(=O)O)c(F)c2)c1	44.3%	110 nM	2.37	–
Cc1cc(OCCCS(C)(=O)=O)cc(C)c1-c1cccc(COc2ccc3c(c2)OC[C@H]3CC(=O)O)c1	–	–	2.43	Activity (Mus musculus [6]): Active; Activity (Mus musculus [8]): Active
COc1cc(C)c(-c2cccc(COc3ccc(OCC(=O)O)c(F)c3)c2)c(C)c1	58.4%	49.7 nM	3.2	–
COCCOc1cc(C)c(-c2cccc(COc3ccc(OCC(=O)O)c(F)c3)c2)c(C)c1	48.7%	104 nM	3.15	–
